The source made the active and inactive calls. The calls are words filed in the database; no cut-off is given here.
Experiments:
INA-6 = assay: Inhibition of heat shock response in human INA-6 cells assessed as reduction in HSF-1 mediated upregulation of the heat shock protein HSP27 at 50 uM preincubated for 4 hrs followed by HSP90 inhibitor and HSR inducer NVP-AUY922 addition measured after 4 hrs by ELISA; type: functional, cell-based
[1] = biological target: MICOS complex subunit MIC19 (Homo sapiens) (UniProt Q9NX63); assay: Binding affinity to MICOS complex subunit MIC19 in human INA-6 cells after 3 hrs by nanoLC-MS/MS method; type: cell-based
Method in brief: (§1)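 The biotinylated inhibitor was loaded on streptavidin beads, with empty beads as the control. Eluates were trypsin-digested and run by nanoLC-MS/MS. Inhibitor/control ratios came from label-free quantification, taken as medians of five biological replicates. Enrichment was called at Benjamini-Hochberg-adjusted limma p < 0.02.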

[2] = biological target: MICOS complex subunit MIC25 (Homo sapiens) (UniProt Q9BRQ6); assay: Binding affinity to MICOS complex subunit MIC25 in human INA-6 cells after 3 hrs by nanoLC-MS/MS method; type: cell-based; method in brief: as §1
[3] = biological target: CCR4-NOT transcription complex subunit 2 (Homo sapiens) (UniProt Q9NZN8); assay: Binding affinity to CCR4-NOT transcription complex subunit 2 in human INA-6 cells after 3 hrs by nanoLC-MS/MS method; type: cell-based; method in brief: as §1
[4] = biological target: CCR4-NOT transcription complex subunit 7 (Homo sapiens) (UniProt Q9UIV1); assay: Binding affinity to CCR4-NOT transcription complex subunit 7 in human INA-6 cells after 3 hrs by nanoLC-MS/MS method; type: cell-based; method in brief: as §1
[5] = biological target: CCR4-NOT transcription complex subunit 10 (Homo sapiens) (UniProt Q9H9A5); assay: Binding affinity to CCR4-NOT transcription complex subunit 10 in human INA-6 cells after 3 hrs by nanoLC-MS/MS method; type: cell-based; method in brief: as §1
[6] = biological target: CCR4-NOT transcription complex subunit 11 (Homo sapiens) (UniProt Q9UKZ1); assay: Binding affinity to CCR4-NOT transcription complex subunit 11 in human INA-6 cells after 3 hrs by nanoLC-MS/MS method; type: cell-based; method in brief: as §1
[7] = biological target: Survival motor neuron protein (Homo sapiens) (UniProt Q16637); assay: Binding affinity to survival motor neuron protein in human INA-6 cells after 3 hrs by nanoLC-MS/MS method; type: cell-based; method in brief: as §1
[8] = biological target: Gem-associated protein 7 (Homo sapiens) (UniProt Q9H840); assay: Binding affinity to GEMIN7 in human INA-6 cells after 3 hrs by nanoLC-MS/MS method; type: cell-based; method in brief: as §1
[9] = biological target: Serine/threonine-protein phosphatase 6 catalytic subunit (Homo sapiens) (UniProt O00743); assay: Binding affinity to serine/threonine-protein phosphatase 6 catalytic subunit in human INA-6 cells after 3 hrs by nanoLC-MS/MS method; type: cell-based; method in brief: as §1
[10] = biological target: Serine/threonine-protein phosphatase 6 regulatory subunit 3 (Homo sapiens) (UniProt Q5H9R7); assay: Binding affinity to serine/threonine-protein phosphatase 6 regulatory subunit 3 in human INA-6 cells after 3 hrs by nanoLC-MS/MS method; type: cell-based; method in brief: as §1
[11] = biological target: Serine/threonine-protein phosphatase 6 regulatory ankyrin repeat subunit C (Homo sapiens) (UniProt Q8NB46); assay: Binding affinity to serine/threonine-protein phosphatase 6 regulatory ankyrin repeat subunit C in human INA-6 cells after 3 hrs by nanoLC-MS/MS method; type: cell-based; method in brief: as §1
[12] = biological target: DNA-dependent protein kinase catalytic subunit (Homo sapiens) (UniProt P78527); assay: Binding affinity to PRKDC protein in human INA-6 cells after 3 hrs by nanoLC-MS/MS method; type: cell-based; method in brief: as §1
[13] = biological target: Serine/threonine-protein kinase mTOR (Homo sapiens) (UniProt P42345); assay: Binding affinity to mTOR protein in human INA-6 cells after 3 hrs by nanoLC-MS/MS method; type: cell-based; method in brief: as §1
[14] = biological target: Serine/threonine-protein phosphatase 6 regulatory subunit 2 (Homo sapiens) (UniProt O75170); assay: Binding affinity to PP6R2 protein in human INA-6 cells after 3 hrs by nanoLC-MS/MS method; type: cell-based; method in brief: as §1
[15] = biological target: Protein MON2 homolog (Homo sapiens) (UniProt Q7Z3U7); assay: Binding affinity to MON2 protein in human INA-6 cells after 3 hrs by nanoLC-MS/MS method; type: cell-based; method in brief: as §1
[16] = biological target: Protein CIP2A (Homo sapiens) (UniProt Q8TCG1); assay: Binding affinity to CIP2A protein in human INA-6 cells after 3 hrs by nanoLC-MS/MS method; type: cell-based; method in brief: as §1
[17] = biological target: Conserved oligomeric Golgi complex subunit 1 (Homo sapiens) (UniProt Q8WTW3); assay: Binding affinity to COG1 in human INA-6 cells after 3 hrs by nanoLC-MS/MS method; type: cell-based; method in brief: as §1
[18] = biological target: DNA-dependent protein kinase catalytic subunit (Homo sapiens) (UniProt P78527); assay: Binding affinity to PRKDC protein in human INA-6 cells after 3 hrs by Western blot method; type: cell-based
Method in brief: (§2)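 INA-6 lysate was incubated with compound-coupled streptavidin beads or with beads only as the control. Captured-protein eluates were Western blotted with specific antibodies against DNA-PK, ATM, ATR or mTOR. H2AX staining or Ponceau S served as loading controls.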

[19] = biological target: Serine-protein kinase ATM (Homo sapiens) (UniProt Q13315); assay: Binding affinity to ATM protein in human INA-6 cells after 3 hrs by Western blot method; type: cell-based; method in brief: as §2
[20] = biological target: Serine/threonine-protein kinase ATR (Homo sapiens) (UniProt Q13535); assay: Binding affinity to ATR protein in human INA-6 cells after 3 hrs by Western blot method; type: cell-based; method in brief: as §2
[21] = biological target: Serine/threonine-protein kinase mTOR (Homo sapiens) (UniProt P42345); assay: Binding affinity to mTOR protein in human INA-6 cells after 3 hrs by Western blot method; type: cell-based; method in brief: as §2

Chain of DNA-dependent protein kinase catalytic subunit (Homo sapiens) (P78527 whole entry): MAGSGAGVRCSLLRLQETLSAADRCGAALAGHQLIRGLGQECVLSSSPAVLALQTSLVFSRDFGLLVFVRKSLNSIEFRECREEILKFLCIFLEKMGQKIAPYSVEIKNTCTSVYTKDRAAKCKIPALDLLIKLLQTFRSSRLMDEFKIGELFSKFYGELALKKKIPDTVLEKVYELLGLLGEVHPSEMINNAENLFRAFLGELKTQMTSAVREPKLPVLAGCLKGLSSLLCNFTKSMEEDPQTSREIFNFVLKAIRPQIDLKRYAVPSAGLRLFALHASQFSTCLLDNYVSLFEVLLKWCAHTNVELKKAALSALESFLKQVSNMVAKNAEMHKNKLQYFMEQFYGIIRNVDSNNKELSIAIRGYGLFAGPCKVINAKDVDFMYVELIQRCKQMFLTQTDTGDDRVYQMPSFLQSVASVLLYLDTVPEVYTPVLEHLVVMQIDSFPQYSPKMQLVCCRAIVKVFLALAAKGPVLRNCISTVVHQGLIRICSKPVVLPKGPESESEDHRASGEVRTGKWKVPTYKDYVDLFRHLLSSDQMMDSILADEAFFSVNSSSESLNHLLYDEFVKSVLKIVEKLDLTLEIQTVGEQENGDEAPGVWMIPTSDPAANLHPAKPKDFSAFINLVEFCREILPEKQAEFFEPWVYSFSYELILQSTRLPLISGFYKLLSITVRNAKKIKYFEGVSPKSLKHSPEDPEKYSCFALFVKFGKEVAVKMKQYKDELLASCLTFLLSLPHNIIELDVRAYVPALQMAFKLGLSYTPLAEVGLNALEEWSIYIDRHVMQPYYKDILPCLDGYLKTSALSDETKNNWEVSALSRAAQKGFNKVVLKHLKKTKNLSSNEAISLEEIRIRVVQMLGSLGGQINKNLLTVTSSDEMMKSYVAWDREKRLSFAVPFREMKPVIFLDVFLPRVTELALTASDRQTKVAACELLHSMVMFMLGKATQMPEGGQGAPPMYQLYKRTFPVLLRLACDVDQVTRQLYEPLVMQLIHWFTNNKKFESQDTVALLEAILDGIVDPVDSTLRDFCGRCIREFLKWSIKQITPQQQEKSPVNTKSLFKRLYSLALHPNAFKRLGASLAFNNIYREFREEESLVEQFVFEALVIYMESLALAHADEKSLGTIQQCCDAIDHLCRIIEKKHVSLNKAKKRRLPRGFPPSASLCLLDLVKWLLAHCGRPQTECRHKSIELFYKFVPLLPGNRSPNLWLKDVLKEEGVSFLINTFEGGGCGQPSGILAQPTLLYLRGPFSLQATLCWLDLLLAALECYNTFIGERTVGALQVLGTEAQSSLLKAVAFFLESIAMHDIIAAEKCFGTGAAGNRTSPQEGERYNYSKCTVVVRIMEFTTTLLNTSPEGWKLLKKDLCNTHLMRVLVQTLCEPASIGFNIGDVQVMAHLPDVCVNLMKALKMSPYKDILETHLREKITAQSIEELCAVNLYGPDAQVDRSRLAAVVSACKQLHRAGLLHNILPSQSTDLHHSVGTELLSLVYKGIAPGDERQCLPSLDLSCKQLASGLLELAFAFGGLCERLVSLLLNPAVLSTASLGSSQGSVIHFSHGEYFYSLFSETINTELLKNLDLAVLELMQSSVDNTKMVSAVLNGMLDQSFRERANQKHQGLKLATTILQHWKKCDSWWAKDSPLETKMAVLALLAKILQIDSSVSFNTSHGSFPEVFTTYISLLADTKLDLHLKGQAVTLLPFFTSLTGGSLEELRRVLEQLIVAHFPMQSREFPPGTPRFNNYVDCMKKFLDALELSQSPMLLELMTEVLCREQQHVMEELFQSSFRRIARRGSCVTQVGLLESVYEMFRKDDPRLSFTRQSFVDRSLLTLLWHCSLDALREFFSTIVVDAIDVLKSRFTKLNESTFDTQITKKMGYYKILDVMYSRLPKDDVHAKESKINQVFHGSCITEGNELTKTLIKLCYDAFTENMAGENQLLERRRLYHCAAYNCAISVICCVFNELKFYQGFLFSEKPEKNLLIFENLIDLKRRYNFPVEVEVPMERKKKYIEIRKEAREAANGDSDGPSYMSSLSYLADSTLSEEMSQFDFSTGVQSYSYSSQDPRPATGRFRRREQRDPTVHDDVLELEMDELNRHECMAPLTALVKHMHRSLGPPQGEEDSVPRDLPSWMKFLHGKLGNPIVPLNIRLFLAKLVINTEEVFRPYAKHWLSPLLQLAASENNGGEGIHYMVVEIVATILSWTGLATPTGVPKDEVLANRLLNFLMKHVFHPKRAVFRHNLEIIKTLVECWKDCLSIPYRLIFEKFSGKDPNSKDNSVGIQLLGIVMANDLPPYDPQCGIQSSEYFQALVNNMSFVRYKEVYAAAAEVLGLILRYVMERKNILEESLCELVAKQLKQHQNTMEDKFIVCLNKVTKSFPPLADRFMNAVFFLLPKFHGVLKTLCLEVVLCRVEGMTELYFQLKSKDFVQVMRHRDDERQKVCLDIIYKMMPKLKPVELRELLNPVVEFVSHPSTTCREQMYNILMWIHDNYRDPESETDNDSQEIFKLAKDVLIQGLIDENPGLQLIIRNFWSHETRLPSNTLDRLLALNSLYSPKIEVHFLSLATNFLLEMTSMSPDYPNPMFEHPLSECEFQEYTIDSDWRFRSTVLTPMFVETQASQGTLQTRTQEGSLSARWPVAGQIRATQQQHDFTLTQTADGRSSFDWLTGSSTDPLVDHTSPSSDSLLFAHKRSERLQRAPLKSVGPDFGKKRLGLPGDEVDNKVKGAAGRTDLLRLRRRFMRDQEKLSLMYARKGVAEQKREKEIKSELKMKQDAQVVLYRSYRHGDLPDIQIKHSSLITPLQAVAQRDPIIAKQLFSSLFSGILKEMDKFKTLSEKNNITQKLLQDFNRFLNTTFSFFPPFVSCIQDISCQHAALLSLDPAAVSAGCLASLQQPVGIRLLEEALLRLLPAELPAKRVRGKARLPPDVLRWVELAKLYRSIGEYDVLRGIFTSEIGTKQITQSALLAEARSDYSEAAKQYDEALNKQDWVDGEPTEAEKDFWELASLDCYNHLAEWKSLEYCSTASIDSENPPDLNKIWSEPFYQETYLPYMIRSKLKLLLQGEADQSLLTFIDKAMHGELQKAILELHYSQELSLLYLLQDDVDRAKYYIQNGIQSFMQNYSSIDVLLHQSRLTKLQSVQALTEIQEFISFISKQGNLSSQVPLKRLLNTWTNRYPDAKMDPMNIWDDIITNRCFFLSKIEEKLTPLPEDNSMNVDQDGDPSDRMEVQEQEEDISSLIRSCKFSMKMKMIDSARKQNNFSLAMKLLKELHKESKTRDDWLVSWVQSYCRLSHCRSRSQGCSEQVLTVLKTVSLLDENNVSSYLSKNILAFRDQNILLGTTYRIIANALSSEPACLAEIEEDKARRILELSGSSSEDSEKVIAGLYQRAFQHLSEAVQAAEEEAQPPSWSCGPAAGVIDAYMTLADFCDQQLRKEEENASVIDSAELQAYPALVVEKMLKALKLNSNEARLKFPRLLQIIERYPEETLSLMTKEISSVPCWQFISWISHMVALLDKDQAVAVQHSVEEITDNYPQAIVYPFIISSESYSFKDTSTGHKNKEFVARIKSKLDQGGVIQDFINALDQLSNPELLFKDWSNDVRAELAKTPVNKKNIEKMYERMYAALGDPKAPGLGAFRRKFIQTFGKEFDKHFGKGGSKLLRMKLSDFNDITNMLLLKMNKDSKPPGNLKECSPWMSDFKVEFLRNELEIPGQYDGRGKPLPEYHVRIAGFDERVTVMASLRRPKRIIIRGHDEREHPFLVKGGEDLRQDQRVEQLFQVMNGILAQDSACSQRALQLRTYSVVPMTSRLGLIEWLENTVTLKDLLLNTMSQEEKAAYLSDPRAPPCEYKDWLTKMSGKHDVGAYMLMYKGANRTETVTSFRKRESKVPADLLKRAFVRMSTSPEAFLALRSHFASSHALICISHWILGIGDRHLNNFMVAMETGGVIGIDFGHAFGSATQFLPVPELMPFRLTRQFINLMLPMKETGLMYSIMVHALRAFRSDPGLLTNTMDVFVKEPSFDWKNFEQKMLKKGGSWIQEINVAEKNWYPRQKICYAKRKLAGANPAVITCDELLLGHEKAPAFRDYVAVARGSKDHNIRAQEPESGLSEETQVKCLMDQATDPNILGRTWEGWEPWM
Chain of MICOS complex subunit MIC19 (Homo sapiens) (Q9NX63 whole entry, one chain of several): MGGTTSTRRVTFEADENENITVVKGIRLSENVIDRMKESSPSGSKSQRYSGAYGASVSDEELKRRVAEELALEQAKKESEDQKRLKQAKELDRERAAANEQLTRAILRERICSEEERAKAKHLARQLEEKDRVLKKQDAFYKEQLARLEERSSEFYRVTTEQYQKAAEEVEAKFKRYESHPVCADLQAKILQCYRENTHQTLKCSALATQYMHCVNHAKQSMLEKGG
Chain of MICOS complex subunit MIC25 (Homo sapiens) (Q9BRQ6 whole entry, one chain of several): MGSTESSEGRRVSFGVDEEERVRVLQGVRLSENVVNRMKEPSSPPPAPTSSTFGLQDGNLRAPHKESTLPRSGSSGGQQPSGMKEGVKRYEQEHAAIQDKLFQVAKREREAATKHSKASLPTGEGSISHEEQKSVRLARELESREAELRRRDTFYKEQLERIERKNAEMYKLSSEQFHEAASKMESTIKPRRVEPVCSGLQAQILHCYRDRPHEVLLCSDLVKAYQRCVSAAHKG
Chain of Gem-associated protein 7 (Homo sapiens) (Q9H840 whole entry): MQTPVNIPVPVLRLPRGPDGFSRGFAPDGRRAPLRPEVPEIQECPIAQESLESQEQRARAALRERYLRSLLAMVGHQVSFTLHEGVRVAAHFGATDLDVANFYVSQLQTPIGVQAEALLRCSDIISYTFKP
Chain of Survival motor neuron protein (Homo sapiens) (Q16637 whole entry): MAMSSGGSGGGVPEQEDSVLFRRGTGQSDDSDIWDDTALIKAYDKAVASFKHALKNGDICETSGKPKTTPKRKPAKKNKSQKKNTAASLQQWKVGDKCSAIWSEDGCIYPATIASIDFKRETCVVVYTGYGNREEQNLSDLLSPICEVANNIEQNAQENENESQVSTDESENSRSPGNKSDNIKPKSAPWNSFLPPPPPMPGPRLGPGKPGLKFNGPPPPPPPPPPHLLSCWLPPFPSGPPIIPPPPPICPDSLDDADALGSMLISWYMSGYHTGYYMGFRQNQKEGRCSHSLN

| Activity [1] | Activity [2] | Activity [3] | Activity [4] | Activity [5] | Activity [6] | Activity [8] | Activity [9] | Activity [10] | Activity [11] | Activity [12] | Activity [13] | Activity [14] | Activity [15] | Activity [16] | Activity [17] | Structure (SMILES) | heat shock response inhibition (active/not active) (INA-6) | Activity [7] | also measured |
| --- | --- | --- | --- | --- | --- | --- | --- | --- | --- | --- | --- | --- | --- | --- | --- | --- | --- | --- | --- |
| Active | Active | Active | Active | Active | Active | Active | Active | Active | Active | Active | Active | Active | Active | Active | Active | O=C(CCCC[C@@H]1SC[C@@H]2NC(=O)N[C@@H]21)NCCOCCOCCNCCOc1ccc(C(C(=O)NCc2ccccc2)N(C(=O)CCc2ccc(O)cc2)C2CC2)cc1 (mixture of isomers) | inactive | Active | Activity [18]: Active; Activity [19]: Active; Activity [20]: Active; Activity [21]: Active |
| Active | Active | Active | Active | Active | Active | Active | Active | Active | Active | Active | Active | Active | Active | Active | Active | O=C(CCCC[C@@H]1SC[C@@H]2NC(=O)N[C@@H]21)NCCOCCOCCNCCOc1ccc(C(C(=O)NCc2ccccc2)N(C(=O)CCc2ccccc2)C2CC2)cc1 (mixture of isomers) | inactive | Active |  |

— ChEMBL document CHEMBL4011617, “Ugi Reaction-Derived α-Acyl Aminocarboxamides Bind to Phosphatidylinositol 3-Kinase-Related Kinases, Inhibit HSF1-Dependent Heat Shock Response, and Induce Apoptosis in Multiple Myeloma Cells” (J Med Chem, 2017)
